We go through 5 compounds from ChEMBL document CHEMBL3244096, “Modifications of primaquine as antimalarials. 1. 5-Phenoxy derivatives of primaquine” (J Med Chem, 1977).

In series [1] the test system is Plasmodium berghei. The series can be described thus: Antimalarial activity against blood schizont stage of Plasmodium berghei infected in mouse assessed as mean survival days of host at 320 mg/kg (reference value: 6.1 days). The class given is functional.
Series [2] has as its system Plasmodium berghei. The series can be described thus: Antimalarial activity against blood schizont stage of Plasmodium berghei infected in mouse assessed as mean survival days of host at 80 mg/kg (reference value: 6.1 days). The class given is functional.
Series [3] has as its system Plasmodium berghei. The series can be described thus: Antimalarial activity against blood schizont stage of Plasmodium berghei infected in mouse assessed as mean survival days of host at 20 mg/kg (reference value: 6.1 days). Format: functional.
The test system of series [4] is Plasmodium berghei. The series can be described thus: Antimalarial activity against blood schizont stage of Plasmodium berghei infected in mouse assessed as mean survival days of host at 40 mg/kg (reference value: 6.1 days). The class given is functional.
In series [5] the test system is Plasmodium berghei. The series can be described thus: Antimalarial activity against blood schizont stage of Plasmodium berghei infected in mouse assessed as mean survival days of host at 640 mg/kg (reference value: 6.1 days). Format: functional.
Series [6] has as its system Plasmodium berghei. The series can be described thus: Antimalarial activity against blood schizont stage of Plasmodium berghei infected in mouse assessed as mean survival days of host at 160 mg/kg (reference value: 6.1 days). The class given is functional.
In series [7] the test system is Plasmodium berghei. The series can be described thus: Antimalarial activity against blood schizont stage of Plasmodium berghei infected in mouse assessed as complete disease cure at 640 mg/kg measured 60 days post infection infection. The class given is functional, organism-based. Set-up: dose 640 mg/kg. The method, boiled down: (§1)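 Mice infected with blood-stage Plasmodium berghei, five animals per group, following the Osdene et al. method. Cures are the number of mice alive 60 days after infection. Deaths before day 6 are scored as toxic. Activity is read as the increase in mean survival time over untreated controls, and a group counts as active when its MST exceeds twice the control MST.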

In series [8] the test system is Plasmodium cynomolgi. The series can be described thus: Antimalarial activity against sporozoite stage of Plasmodium cynomolgi infected in rhesus monkey assessed as radical curative activity at 0.125 mg/kg measured for 90 days. Further details: dose 0.125 mg/kg. The class given is functional, organism-based. The procedure, abridged:
(§2)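 Rhesus monkeys infected by sporozoite inoculation of Plasmodium cynomolgi and dosed at the mg/kg levels given. Results are recorded as cures per number of animals, or as the day of relapse. An animal with no relapse within 90 days is counted as cured.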

Series [9] deals with Plasmodium cynomolgi. Nature of the series: Antimalarial activity against sporozoite stage of Plasmodium cynomolgi infected in rhesus monkey assessed as radical curative activity at 0.5 mg/kg measured for 90 days. The class given is functional, organism-based. Further details: dose 0.5 mg/kg. The procedure, abridged: as §2
The subject of series [10] is Plasmodium berghei. The series can be described thus: Antimalarial activity against blood schizont stage of Plasmodium berghei infected in mouse assessed as complete disease cure at 320 mg/kg measured 60 days post infection infection. Format: functional, organism-based. Further details: dose 320 mg/kg. The procedure, abridged: as §1
Series [11] concerns Plasmodium cynomolgi. The series can be described thus: Antimalarial activity against sporozoite stage of Plasmodium cynomolgi infected in rhesus monkey assessed as radical curative activity at 0.75 mg/kg measured for 90 days. Format: functional, organism-based. Further details: dose 0.75 mg/kg. The procedure, abridged:
as §2

For series [12], the system named is Mus musculus. Nature of the series: Toxicity in mouse infected with blood schizont stage of Plasmodium berghei assessed as mortality at 640 mg/kg measured prior to 6th day. The class given is organism-based. The following applies: in vivo. Set-up: dose 640 mg/kg. The method, boiled down:
(§3)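 In P. berghei-infected mice, five per group, deaths occurring before day 6 after infection are recorded as drug-toxic deaths.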

The test system of series [13] is Mus musculus. Nature of the series: Toxicity in mouse infected with blood schizont stage of Plasmodium berghei assessed as mortality at 160 mg/kg measured prior to 6th day. Format: organism-based. The following applies: in vivo. Set-up: dose 160 mg/kg. The procedure, abridged: as §3
Series [14] deals with Plasmodium cynomolgi. The series can be described thus: Antimalarial activity against sporozoite stage of Plasmodium cynomolgi infected in rhesus monkey assessed as radical curative activity at 0.25 mg/kg measured for 90 days. The class given is functional, organism-based. Further details: dose 0.25 mg/kg. The method, boiled down:
as §2

The test system of series [15] is Mus musculus. The series can be described thus: Toxicity in mouse infected with blood schizont stage of Plasmodium berghei assessed as mortality at 320 mg/kg measured prior to 6th day. The class given is organism-based. Set-up: dose 320 mg/kg. The following applies: in vivo. The method, boiled down: as §3
The test system of series [16] is Plasmodium cynomolgi. Nature of the series: Antimalarial activity against sporozoite stage of Plasmodium cynomolgi infected in rhesus monkey assessed as radical curative activity at 10 mg/kg measured for 90 days. Format: functional, organism-based. Further details: dose 10 mg/kg. The procedure, abridged: as §2
The subject of series [17] is Plasmodium cynomolgi. Nature of the series: Antimalarial activity against sporozoite stage of Plasmodium cynomolgi infected in rhesus monkey assessed as radical curative activity at 1 mg/kg measured for 90 days. Format: functional, organism-based. Set-up: dose 1 mg/kg. The procedure, abridged:
as §2

Active and inactive are the calls of the source.

As for `COc1cc(NC(C)CCCN)c2ncccc2c1Oc1ccccc1.O.O=P(O)(O)O` (configuration not stated), the Survival came to 7.5 days with Plasmodium berghei [1]; 1.7 days with Plasmodium berghei [2]; 0.3 days with Plasmodium berghei [3]; 1.5 days in the series on Plasmodium berghei [4]; 9.9 days in the series with Plasmodium berghei [5]; 5.1 days with Plasmodium berghei [6].
For `COc1cc(NC(C)CCCN)c2ncccc2c1Oc1ccc(F)cc1.O.O=C(O)CC(O)(CC(=O)O)C(=O)O` (configuration not stated), the outcome with Plasmodium berghei [7] and in the series with Plasmodium berghei [10] was Active. Besides, the outcome with Plasmodium cynomolgi [8] and in the series with Plasmodium cynomolgi [9] was inactive. In addition, the Survival in the series with Plasmodium berghei [2] came out at 7.5 days; in the series with Plasmodium berghei [3], 2.1 days; in the series with Plasmodium berghei [4] it was 5.7 days; in the series with Plasmodium berghei [6] it was 8.9 days.
Regarding `COc1cc(NC(C)CCCN)c2ncccc2c1` (configuration not stated) [PRIMAQUINE], the result in the series with Plasmodium cynomolgi [11] was Active. The Activity entry with Mus musculus [12], in the series with Mus musculus [13] and in the series on Mus musculus [15] was “Toxic” throughout. The Survival in the series with Plasmodium berghei [2] turned out to be 9.4 days; in the series with Plasmodium berghei [3], 4 days; in the series with Plasmodium berghei [4], 5 days. Moreover, the result with Plasmodium cynomolgi [14] was inactive.
On to `COc1cc(NC(C)CCCN)c2ncccc2c1Oc1ccc(NC(C)=O)cc1` (configuration not stated), for which the result in the series on Plasmodium cynomolgi [16], in the series with Plasmodium cynomolgi [11], in the series on Plasmodium cynomolgi [17], in the series on Plasmodium cynomolgi [8], in the series with Plasmodium cynomolgi [9] and in the series with Plasmodium cynomolgi [14] was inactive.
For the compound `COc1cc(NC(C)CCCN)c2ncccc2c1Oc1ccc(Cl)cc1` (configuration not stated), the outcome in the series with Plasmodium cynomolgi [16], with Plasmodium cynomolgi [17] and in the series on Plasmodium cynomolgi [9] was Active. For the same compound, the Survival worked out at 8.1 days in the series with Plasmodium berghei [1]; 5.5 days in the series with Plasmodium berghei [2]; 0.7 days with Plasmodium berghei [3]; 4.7 days with Plasmodium berghei [4]; 7.1 days with Plasmodium berghei [6]. Further, the result in the series on Plasmodium cynomolgi [14] was inactive.
